Rows were chosen to be rich in hits. Some 2.1% of all compounds tested hit in one or more screens of this group.
Runt-SMMHC FRET – inhibitors of RUNX1 Runt–CBFb-SMMHC binding, primary screen, biochemical, FRET, Cerulean-Runt, Venus-CBFb-SMMHC, uHTS | Runt-related transcription factor 1 (Homo sapiens) + Core-binding factor subunit beta … | 220,000 tested, 0.74% active | AID 1434, 2008 | inhibition, % at 20 µM | Cerulean-Runt/Venus-CBFb-SMMHC FRET ratio 530/480, 1 h;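 active = mean inhibition across duplicate retests at 20 µM reaching about 50%, limit read from the data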;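 also: inhibitors lower the FRET ratio by blocking Runt binding to CBFb-SMMHC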
RanGTP-Imp inh – inhibitors of RanGTP-importin-beta interaction, primary screen, biochemical, FRET, CFP-Ran, YFP-importin-beta, homogeneous; Ran GTPase (GTP-bound) - importin-beta complex; cell-free CFP-Ran/YFP-importin-beta FRET ratio; inhibition, % (no concentration beside the values); 300,000 tested, 1.1% active; AID 2216, 2009;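 active = more than half of the replicate wells show a fall in the fluorescence ratio signal beyond about 16%, limit read from the data, passing the limit was not always enough; inconclusive = exactly half of the replicate wells pass the set limit; inactive = fewer than half of replicates pass the limit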
p97 inhibitor – inhibitors of human p97 ATPase, primary screen, biochemical; Transitional endoplasmic reticulum ATPase (Homo sapiens), P55072; recombinant p97 ATPase, Kinase-Glo ATP luminescence, 3 h; inhibition, % at 8 µM; 220,000 tested, 0.42% active; AID 1481, 2009; in the data active = inhibition above about 15%
Tb hexokinase – Trypanosoma brucei hexokinase 1 inhibitors, primary screen, biochemical, G6PDH-coupled NADH absorbance, MLSCN library | recombinant TbHK1, G6PDH-coupled NADH A340 | 220,000 tested, 0.11% active | inhibition, % at 10 µM;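 active = inhibition of 50% or more in the single-dose primary screen; inactive = inhibition below 50%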
Hck Nef HTS – inhibitors of Nef-activated human Hck kinase, primary screen, biochemical, Z-Lyte FRET, 384-well, Hck-YEEI | 220,000 tested, 0.68% active | inhibition, % at 20 µM | Tyrosine-protein kinase HCK (Homo sapiens), P08631 | AID 463187, 2010 | Recombinant Hck-YEEI plus Nef, Z-Lyte FRET kinase assay;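 active = Hck-Nef kinase inhibition above about 50%, limit read from the data; inactive = inhibition below that limit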
Target sequence (P08631 whole entry, looked up): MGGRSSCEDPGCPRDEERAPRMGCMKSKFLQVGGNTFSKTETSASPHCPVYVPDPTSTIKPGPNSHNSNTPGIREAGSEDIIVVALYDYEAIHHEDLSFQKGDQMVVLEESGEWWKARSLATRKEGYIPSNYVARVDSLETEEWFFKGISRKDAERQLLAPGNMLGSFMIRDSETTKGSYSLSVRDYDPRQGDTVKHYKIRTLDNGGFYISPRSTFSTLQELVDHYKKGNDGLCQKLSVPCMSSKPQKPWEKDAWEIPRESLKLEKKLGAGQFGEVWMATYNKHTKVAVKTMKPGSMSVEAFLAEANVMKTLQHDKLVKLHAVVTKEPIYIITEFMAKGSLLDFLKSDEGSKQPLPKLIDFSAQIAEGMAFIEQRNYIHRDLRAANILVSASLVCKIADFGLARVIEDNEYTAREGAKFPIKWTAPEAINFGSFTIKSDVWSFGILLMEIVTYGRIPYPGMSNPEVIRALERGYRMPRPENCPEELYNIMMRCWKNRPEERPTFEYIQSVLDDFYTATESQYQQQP
Runt-CBFb FRET – inhibitors of RUNX1 Runt–CBFb binding, primary screen, biochemical, FRET, Cerulean-Runt, Venus-CBFb, uHTS. Runt-related transcription factor 1 (Homo sapiens) + Core-binding factor subunit beta …. Cerulean-Runt/Venus-CBFb FRET ratio 530/480, 1 h. inhibition, % at 20 µM. 220,000 tested, 0.46% active. AID 1496, 2009;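 active = inhibition over about 50% at 20 µM in the single-dose screen, limit read from the data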
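test system = Cerulean-tagged RUNX1 Runt domain (FRET donor) fusion protein | reagent = Venus-CBFb binding partner, 100 nM | incubation = protein complex preformed 1 h, compound exposure 1 h, room temperature, dark | detection = FRET fluorescence | read-out basis = loss of energy transfer signal | controls = 5 µM unlabeled CBFb as full-inhibition high control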
Each line names hits and unclear results; the compound was inactive in the other large screens.

CCN(CC)c1nc2ccccc2nc1C(C#N)C(=O)NCCc1ccccc1 (configuration not stated)	Runt-SMMHC FRET 59, RanGTP-Imp inh 52
Nc1cc(=O)[nH]c(=O)n1-c1cccc(F)c1	none
CC(C)(C)CN1CCC(Oc2cccc(C(=O)NCCCOc3cccnc3)c2)CC1	none (no result: Runt-SMMHC FRET, p97 inhibitor, Tb hexokinase, Hck Nef HTS, Runt-CBFb FRET)
O=C(NCCOc1cccnc1)C1CCC(=O)N(Cc2ccccc2F)C1 (configuration not stated)	none (no result: Runt-SMMHC FRET, p97 inhibitor, Tb hexokinase, Hck Nef HTS, Runt-CBFb FRET)
CCN1CCN(Cc2ccc(NC(=O)c3cc(NC(=O)c4ccno4)cc(OC)c3)cc2C(F)(F)F)CC1	none (no result: p97 inhibitor)
CCOC(=O)/C(=N\Nc1ccccc1[N+](=O)[O-])c1csc(N)n1	none
Cc1cc(C)nc(SCc2ccc(C(=O)N/N=C/c3cccc(O)c3O)cc2)n1	p97 inhibitor 15
C=CCSc1nc2sc3c(c2c(=O)n1-c1ccc(C)cc1)CCN(C)C3	none (no result: Runt-SMMHC FRET, p97 inhibitor, Tb hexokinase, Hck Nef HTS, Runt-CBFb FRET)
Cc1ncc(CO)c(/C=N/NC(=O)c2ccc(Br)cc2)c1O	Runt-SMMHC FRET 58, RanGTP-Imp inh 21
CCCN(CCC)c1nc2ccccc2nc1C(C#N)C(=O)OC(C)COC (configuration not stated)	RanGTP-Imp inh 23 (no result: Runt-SMMHC FRET, Runt-CBFb FRET)
Cc1ccc(Nc2nc(N/N=C\c3ccc4c(c3)OCO4)nc(N3CCOCC3)n2)cc1	none
CCCNC(=O)COC(=O)c1cccnc1Nc1ccccc1F	none
CCN(CC)c1nc2ccccc2nc1C(C#N)C(=O)NCCCOC (configuration not stated)	Runt-SMMHC FRET 61, Runt-CBFb FRET 67 (no result: RanGTP-Imp inh)
CC(C1CC2CCC1C2)n1c(-c2cccs2)n[nH]c1=S (configuration not stated)	none
CCC1Oc2ccccc2N(CC(=O)NC2CCCCC2)C1=O (configuration not stated)	none (no result: Runt-SMMHC FRET, p97 inhibitor, Tb hexokinase, Hck Nef HTS, Runt-CBFb FRET)
CC(C)OC(=O)CSc1nnc2n1C(C)(C)Cc1ccccc1-2	Runt-SMMHC FRET 132, Runt-CBFb FRET 121
Cn1cc(/C=N\NC(=O)C2COc3ccccc3O2)c2ccccc21 (configuration not stated)	none
CCCCC(C(=O)O)C(C)CC(=O)Nc1cccc(C(=O)O)c1 (configuration not stated)	none
Cc1cccc2cc(C#N)c(SCC(=O)N3CC(=O)Nc4ccccc43)nc12	none
CCN(CC)CCCNC(=O)CCC(=O)Nc1ccc2nc(N3CCC(C)CC3)cc(C)c2c1	Hck Nef HTS 88
Cc1cccc(NC(=S)N/N=C/c2ccc(Cl)c([N+](=O)[O-])c2)c1	RanGTP-Imp inh 44
O=C1NC(=O)c2cc(Oc3ccc([N+](=O)[O-])cc3)ccc21	none (no result: Runt-SMMHC FRET, p97 inhibitor, Tb hexokinase, Hck Nef HTS, Runt-CBFb FRET)
O=C(c1cc(S(=O)(=O)N2CCOCC2)c(Cl)cc1Cl)N1CCCCC1	none
CCc1cc2c(N=Nc3c(O)[nH]c4ccccc34)ncnc2s1	none
CCOC(=O)C1=CN(Cc2ccc(OC)cc2)C=C(C(=O)OCC)C1c1cccs1	Hck Nef HTS 58
COC(=O)Cc1ccc(NC(=S)NNC(=O)C2CC2)cc1	none
O=C(/C=C/c1ccccc1[N+](=O)[O-])N1CCN(c2ccccc2F)CC1	none
CCOC(=O)c1[nH]c2ccc(Br)cc2c1NC(=O)CNC	none
CCOC(=O)N1CCC(Nc2nc3ccccc3nc2NS(=O)(=O)c2ccc(Cl)cc2)CC1	RanGTP-Imp inh 19
CCOc1cc(C2C(C#N)=C(N)OC(C)=C2C(C)=O)c(Br)c(Br)c1OC(C)C (configuration not stated)	none
COc1cccc(-c2nc(CS(=O)CC(=O)NC3CCCCC3)c(C)o2)c1 (configuration not stated)	none (no result: Runt-SMMHC FRET, p97 inhibitor, Tb hexokinase, Hck Nef HTS, Runt-CBFb FRET)
N#C/C(=C\c1cccnc1)c1nc2c(s1)CCCC2	none
O=c1c2ccccc2c(C=Nc2ccccc2O)c(O)n1-c1nccs1	RanGTP-Imp inh 41
Cc1cc(O)ccc1Nc1nc(-c2cccs2)cs1	Hck Nef HTS 57
COc1ccc(N(CC(=O)N/N=C/c2ccc(C(=O)O)cc2)S(=O)(=O)c2ccc(NC(C)=O)cc2)cc1	none (no result: Runt-SMMHC FRET, p97 inhibitor, Tb hexokinase, Hck Nef HTS, Runt-CBFb FRET)
CNc1oc(/C=C/c2ccccc2)nc1C#N	Runt-SMMHC FRET 84
CCCCN(CCCC)c1nc2ccccc2nc1C(C#N)C(=O)NCCCOC (configuration not stated)	RanGTP-Imp inh 32
COc1ccc(C(=O)NN=C2CCCC2)cc1	RanGTP-Imp inh 28 (no result: Runt-SMMHC FRET, p97 inhibitor, Tb hexokinase, Hck Nef HTS, Runt-CBFb FRET)
CCOC(=O)C1=C(C)NC(C)=C(C(=O)OCC)C1c1cccs1	none
CCN(c1ccccc1)S(=O)(=O)c1cc(C(=O)Oc2ccc3c(C)cc(=O)oc3c2)ccc1C	Hck Nef HTS 56
O=C(Nc1sc2c(c1C(=O)NC1CCCCC1)CCC2)c1ccco1	RanGTP-Imp inh 56
CCCc1[nH]nc2c1C(c1ccc(O)c(OC)c1)C(C#N)=C(N)O2 (configuration not stated)	none
N#CC1=C(N)Oc2cc(N)ccc2C1C1CC=CCC1 (configuration not stated)	RanGTP-Imp inh 141
CCC1Oc2ccccc2N(CC(=O)NCCc2ccc(OC)c(OC)c2)C1=O (configuration not stated)	none
Cc1ccc(S(=O)(=O)NC(=O)c2cc(C)n(CCCN3CCOCC3)c2C)cc1	RanGTP-Imp inh 60
COc1ccc(N2C3=C(C(=O)CC(C)(C)C3)C(c3cnn(C)c3)C3=C2CC(C)(C)CC3=O)cc1	Runt-SMMHC FRET 82, RanGTP-Imp inh 57, Hck Nef HTS 55, Runt-CBFb FRET 107
Cc1c(CN2CCc3c([nH]c4ccccc34)C2CC(C)C)cnn1C (configuration not stated)	RanGTP-Imp inh 35
CC(=O)Nc1ccc(-c2cc(NC(C)=O)n(-c3ccccc3)n2)cc1	none
NNC(=O)Cn1c(-c2nonc2N)nc2ccccc21	none
C=CCSC1=N/C(=C\c2cc(OCC)c(OC(C)=O)c([N+](=O)[O-])c2)C(=O)S1	Hck Nef HTS 84
CCOC(=O)c1cnc(-n2nc(C)cc2C)nc1Nc1ccc(C)cc1	none
O=C(CC1SC(=NCC2CCCO2)NC1=O)Nc1cccc2ccccc12 (configuration not stated)	Runt-CBFb FRET 81
O=C(CN1C2CCCC1CC(NC(=O)c1ccccc1)C2)Nc1ccccc1C(F)(F)F (configuration not stated)	none (no result: Runt-SMMHC FRET, p97 inhibitor, Tb hexokinase, Hck Nef HTS, Runt-CBFb FRET)
OCCNc1nc2ccccc2nc1NCCO	none
O=C(O)c1ccccc1-c1nc2ccccc2c(=O)[nH]1	RanGTP-Imp inh 25

Assay outcomes from PubChem BioAssay.
